# High-throughput results (PubChem BioAssay)
# CHO-K1 Ca PAM – nonselective activator or artifact in parental CHO-K1 calcium assay; ATP EC20, Fluo-8 calcium fluorescence; 0% at ATP EC20, 100% at ATP max; activation, % at 3 µM; 360,000 compounds, 0.02% hits;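 active = activation above the run cutoff, the mean activation of all test compounds plus 3 SD, cut at about 40% in these data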;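 note: peak over basal fluorescence ratio in a 140 s read after ATP addition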
# CHRM5 agonist – CHRM5 agonism in calcium assay; 360,000 compounds, 0.19% hits; CHO-K1 hM5 cells, Fluo-8 calcium fluorescence; 0% DMSO wells, 100% maximal acetylcholine response; activation, % at 3 µM;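 active = activation above the run's mean over test compounds plus 3 SD, cut at about 23% in these data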;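 note: signal is peak over basal fluorescence ratio across the kinetic read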
# Target sequence (P08912 whole entry, looked up): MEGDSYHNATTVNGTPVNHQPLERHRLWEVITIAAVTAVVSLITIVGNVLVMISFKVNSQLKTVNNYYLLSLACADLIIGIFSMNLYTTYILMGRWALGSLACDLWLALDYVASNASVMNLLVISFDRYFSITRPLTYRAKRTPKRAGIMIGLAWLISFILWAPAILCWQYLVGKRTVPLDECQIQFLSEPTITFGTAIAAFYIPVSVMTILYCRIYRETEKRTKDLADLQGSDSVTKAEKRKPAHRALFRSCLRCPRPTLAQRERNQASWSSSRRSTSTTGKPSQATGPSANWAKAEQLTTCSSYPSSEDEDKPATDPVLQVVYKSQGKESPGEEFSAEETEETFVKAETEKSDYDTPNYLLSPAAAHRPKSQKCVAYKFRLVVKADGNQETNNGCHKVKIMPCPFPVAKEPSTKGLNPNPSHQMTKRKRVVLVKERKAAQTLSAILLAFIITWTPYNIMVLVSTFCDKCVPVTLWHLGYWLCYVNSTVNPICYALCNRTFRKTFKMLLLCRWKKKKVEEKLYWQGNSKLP
# CHO-K1 Ca antag – nonselective inhibitor or artifact in parental CHO-K1 cells | ATP-induced calcium, Fluo-8 fluorescence | inhibition, % at 3 µM | 360,000 compounds, 0.6% hits | AID 602250;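 active = inhibition above a per-plate cutoff, the plate's mean sample inhibition plus 3 SD, cut at about 24% in these data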;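 note: 0% = DMSO plus EC80 ATP and 100% = DMSO alone without ATP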
# M5 antag – blocks acetylcholine activation of human M5 receptor. P08912. CHO-hM5 cells, Fluo-8 calcium fluorescence, ACh EC80. inhibition, % at 3 µM. 360,000 compounds, 0.59% hits. AID 624040;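 active = inhibition above a per-plate cutoff, the mean of that plate's test compounds plus 3 SD, cut at about 27% in these data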;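 note: 0% = acetylcholine EC80 with DMSO and 100% = DMSO without agonist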
# M5 PAM – CHRM5 positive allosteric modulation. 360,000 compounds, 0.3% hits. P08912. activation, % at 3 µM. CHO-K1 hM5, Fluo-8 calcium, ACh EC20 PAM; 0% = ACh EC20, 100% = ACh EC100;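 active = activation above the run cutoff, the mean activation of all test compounds plus 3 SD, cut at about 18% in these data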
#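 system = human M5 receptor in CHO-K1 cells | compound = one concentration, 3 µM final (nominal) | schedule = Post-acetylcholine fluorescence recording 140 s | signal = Fluo-8 calcium dye fluorescence, kinetic read | benchmarks = low control EC20 acetylcholine (0%), high control EC100 acetylcholine (100%) | repeats = singlicate, one well per test compound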
# CHO-K1 Ca ag – M1 agonist counterscreen hit in parental CHO-K1 cells; Fluo-8 calcium fluorescence; scaled to maximal ATP response, vehicle zero; activation, % at 3 µM; 360,000 compounds, 0.48% hits; AID 602248; in the data active = activation above about 15%;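 note: untransfected CHO-K1 host cells lacking M1 receptor as counterscreen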
# An asterisk follows results filed as active; x = not tested or not shown. Hits are enriched below; roughly 1.7% of the tested compounds scored in any of these assays.
SMILES,CHO-K1 Ca PAM,CHRM5 agonist,CHO-K1 Ca antag,M5 antag,M5 PAM,CHO-K1 Ca ag
COc1ccc(C(C(=O)NC2CCCC2)N(C(=O)c2ccoc2C)c2ccc(C)c(C)c2)cc1 (stereo unspecified),-13.9,-2.5,24.7*,9.6,-1.5,-0.7
CC1(C(=O)NC2CCCC2)CCC(=O)N1CCOc1ccccc1 (stereo unspecified),3.2,-1.2,28.4*,-2.7,0.8,0.1
CCN(CC(=O)Nc1ccc2c(c1)OCCO2)C(=O)c1cc(S(=O)(=O)N2CCOCC2)ccc1F,-28.9,-1.3,8.9,6.0,2.7,-0.1
C(=C\c1ccco1)/C1=NN(c2ccccc2)C(c2ccco2)C1 (stereo unspecified),-14.5,5.1,18.5,15.0,-3.8,3.6
CC(Oc1ccccc1)C(=O)Nc1ccc(NC(=O)c2ccccc2)cc1 (stereo unspecified),-13.2,-3.3,16.8,3.8,-3.7,0.2
CCCCn1c(C)cc(C)c(S(=O)(=O)c2ccccc2C)c1=O,16.5,-11.7,-8.3,2.4,0.8,0.0
Cc1nn(C)c(C)c1CN(Cc1nc(CCC(C)C)no1)C(C)C,4.1,5.8,19.3,31.6*,-20.8,11.8
COc1ccc(CN(C)Cc2c(O)ccc3cc(Br)ccc23)cc1OC,2.0,0.6,-4.2,-10.0,23.4*,1.3
O=C(NCCCn1ccnc1)C(=O)NC1CCCCC1,14.4,-1.3,-14.3,0.5,18.8*,0.3
CC(=O)c1cc(F)ccc1OCC(=O)N1CCCc2ccccc21,1.0,-2.4,-5.7,7.2,-3.7,3.3
COc1ccc(/C=C/C2=CC(C)(C)NC(=S)N2)cc1OC,-14.6,0.5,26.4*,-8.8,9.5,0.2
Cc1cccc(OCc2nnc3n2CCCCC3)c1,-5.4,2.7,12.5,31.3*,35.8*,-0.2
Cc1cccc(C)c1NC(=O)CN(C)C(=O)C1CC1C (stereo unspecified),-15.4,3.9,4.5,6.5,1.9,0.1
O=C(NC1CCCCC1)NC1CCN(S(=O)(=O)c2ccc3c(c2)OCCO3)CC1,15.8,-3.3,-5.8,-3.6,5.5,0.1
CCC1Oc2ccccc2N(CC(=O)Nc2ccccc2OC)C1=O (stereo unspecified),-8.8,-1.3,23.7*,2.3,-4.5,1.7
O=C(O)CCC(=O)NNc1ncnc2ccccc12,-12.4,-1.9,15.4,4.4,-10.1,-0.6
Cc1cc(C(=O)N/N=C2\CC(=O)CC(C)(C)C2)c2ccccc2n1,-7.7,-0.6,25.9*,0.9,-3.8,-0.1
CC(O)CN1C(=O)C(CC(=O)Nc2ccc(Cl)cc2)SC1=Nc1ccccc1 (stereo unspecified),5.9,-1.9,2.6,9.9,-5.9,2.1
Cn1c(=O)c([N+](=O)[O-])c(NCCCn2ccnc2)c2ccccc21,13.3,-1.5,0.1,-3.1,8.1,15.3*
CSc1nnc(Cn2c(=O)sc3ccccc32)n1-c1cccc(Cl)c1,10.3,3.2,-14.5,4.2,-1.9,1.7
O=C(Nc1cccnc1)Nc1ccc(F)c(Cl)c1,5.8,16.1,-6.1,15.6,-20.4,15.5*
CCn1nnnc1SCC(=O)Nc1ccc(OCc2ccccc2)cc1,16.6,-4.1,-3.8,-12.3,33.5*,0.1
COc1cc(OC)cc(C(=O)NCCN2CCOCC2)c1,7.0,-0.4,-2.8,-12.7,8.2,-0.2
CCOC(=O)C1CCCN(C(=O)COc2ccccc2F)C1 (stereo unspecified),1.0,0.2,-4.7,7.3,-3.5,-0.2
O=c1ccc2cc(O)c(O)cc2o1,7.7,24.9*,0.5,3.6,-11.8,-0.3
O=P(O)(Cc1ccccc1)c1ccccc1,17.5,-0.5,-11.0,-4.7,0.9,0.7
N#C/C(=C\c1ccc(N2CCOCC2)o1)C(=O)NC1CCCCC1,12.1,20.0,0.1,19.6,-11.8,15.8*
C[C@@H](OC(=O)c1[nH]cnc1C(=O)NCc1ccc(CNC(=O)OC(C)(C)C)cc1)c1ccccc1,-15.5,-1.4,-9.7,21.3,-25.0,0.0
